Our source for the Apoptosis and IC50 values is ChEMBL document CHEMBL1143576, “Discovery of 2-arylthiazolidine-4-carboxylic acid amides as a new class of cytotoxic agents for prostate cancer” (J Med Chem, 2005).

Some results are limits rather than exact numbers.

Experiment [1] concerns PC-3. Briefly: Induction of apoptosis in human PC-3 cell line at 2 uM concentration after 72 hr. Format: functional. A digest of the protocol:
(§1)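 Cells were exposed to compound for 72 h. Cytoplasmic DNA-histone complexes (mono- and oligonucleosomes) were quantified by sandwich ELISA using monoclonal antibodies against DNA and histones. The enrichment factor is the OD405 ratio of treated to untreated cells.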

Experiment [2] relates to PC-3. Briefly: Induction of apoptosis in human PC-3 cell line at 5 uM concentration after 72 hr. The format is functional. A digest of the protocol:
as §1

Another experiment relates to RH7777. In words: Antiproliferative effect against RH7777 cell line using sulforhodamine B(SRB) assay. Format: functional, cell-based. To be noted: Rattus norvegicus. A digest of the protocol:
(§2)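 Cells seeded at 1000 to 5000 per well, depending on growth rate, and exposed to a range of concentrations for 96 h, in three to five replicates. Stocks were 5 to 20 mM in DMSO, diluted into complete medium. Endpoint cell number was measured by SRB: 10% trichloroacetic acid fixation, 0.4% SRB stain, absorbance at 540 nm.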

For the next experiment, the system named is PPC-1. In words: Antiproliferative activity against prostate cancer PPC-1 cell line using sulforhodamine B(SRB) assay. Format: functional, cell-based. To be noted: Homo sapiens. The method, boiled down:
as §2

The subject of experiment [3] is LNCaP. In words: Induction of apoptosis in human LNCaP Cell line at 2 uM concentration after 72 hr. Format: functional. The method, boiled down: as §1
In experiment [4] the test system is LNCaP. In words: Antiproliferative activity against prostate cancer LNCaP Cell line using sulforhodamine B(SRB) assay. To be noted: Homo sapiens, Prostate gland. Format: functional, cell-based. A digest of the protocol: as §2
Experiment [5] concerns PC-3. In words: Antiproliferative activity against prostate cancer PC-3 cell line using sulforhodamine B(SRB) assay. Format: functional, cell-based, Homo sapiens. A digest of the protocol: as §2
In experiment [6] the test system is PC-3. Briefly: Induction of apoptosis in human PC-3 cell line at 10 uM concentration after 72 hr. Format: functional. The method, boiled down: as §1
Another experiment has as its system DU-145. In words: Antiproliferative activity against prostate cancer DU-145 cell line using sulforhodamine B(SRB) assay. To be noted: Homo sapiens. The format is functional, cell-based. The method, boiled down:
as §2

In experiment [7] the test system is LNCaP. In words: Induction of apoptosis in human LNCaP Cell line at 5 uM concentration after 72 hr. The format is functional. The method, boiled down: as §1
The subject of experiment [8] is PC-3. Briefly: Induction of apoptosis in human PC-3 cell line at 20 uM concentration after 72 hr. Format: functional. The method, boiled down: as §1
The test system of experiment [9] is LNCaP. In words: Induction of apoptosis in human LNCaP Cell line 20 at uM concentration after 72 hr. Format: functional. A digest of the protocol:
as §1

For the next experiment, the system named is TSU. Briefly: Antiproliferative activity against prostate cancer TSU-Pr1 cell line using sulforhodamine B(SRB) assay. Format: functional, cell-based. The note with it: Homo sapiens. A digest of the protocol: as §2
For experiment [10], the system named is LNCaP. In words: Induction of apoptosis in human LNCaP Cell line 10at uM concentration after 72 hr. Format: functional. A digest of the protocol:
as §1

Experiment [11] has as its system RH7777 (Rattus norvegicus). In words: Antiproliferative effect against RH7777 cell line using sulforhodamine B(SRB) assay; No activity.

For `CCCCCCCCCCCCCCCCCCNC(=O)[C@H]1CSC(c2ccccc2)N1.Cl` (stereo not given in full), the Apoptosis in the experiment with PC-3 [1] is reported as 1.4; with PC-3 [2], 2.3; in the experiment on LNCaP [3], 4.5; in the experiment with PC-3 [6], 3.4; in the experiment with LNCaP [7], 45.2; in the experiment on PC-3 [8], 12.7. Moreover, the Apoptosis with LNCaP [9] worked out at 26.1; in the experiment with LNCaP [10] it was 37.1. For the same compound, the IC50 – broadly, the concentration at which inhibition is half-maximal – in the experiment with RH7777 was determined as 25.6 µM; in the experiment on PPC-1 it was 2 µM; in the experiment with LNCaP [4] it was 2.1 µM; with PC-3 [5] (Homo sapiens, PC-3, read-out: IC50) it was 7.8 µM; with DU-145, 5.4 µM; in the experiment with TSU it was 5 µM.
For `CCCCCCCCCCCCCCCCCCCNC(=O)[C@H]1CSC(c2ccccc2)N1.Cl` (stereo not given in full), the IC50 in the experiment on PPC-1 was 16.8 µM; in the experiment with LNCaP [4], 13.6 µM; in the experiment with PC-3 [5] (pc-3) it was “No activity”; in experiment [11] it was “No activity”; in the experiment on DU-145, more than 20 µM; with TSU, more than 20 µM.
